Test results taken from ChEMBL document CHEMBL4689842, “EUbOPEN Chemogenomics Library wave 1” (2021).

Test system: U2OS
Experiment: Multiplex assay against U2OS
Assay type: toxicity, cell-based
Conditions: human
Procedure, shortened: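 Live cells were stained at seeding with Hoechst33342, BioTracker Green Microtubule Cytoskeleton Dye, MitoTracker Red and Annexin V Alexa Fluor 680. Following compound addition, they were imaged on a CQ1 microscope at 37°C and 5% CO2 and gated by CellPathfinder machine learning into Hoechst high-intensity objects or normal cells, with normal cells split into healthy, pyknosed or fragmented nuclei and pyknosed cells into mitotic or apoptotic. Tubulin, mitochondrial-mass and membrane-permeability phenotypes are per cents of healthy-nucleus cells.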

[1] = 12 h, 1 µM, compound concentration 1 uM, replicate 1
[2] = 12 h, 1 µM, compound concentration 1 uM, replicate 2
[3] = 12 h, 10 µM, compound concentration 10 uM, replicate 1
[4] = 12 h, 10 µM, compound concentration 10 uM, replicate 2
[5] = 24 h, 1 µM, compound concentration 1 uM, replicate 1
[6] = 24 h, 1 µM, compound concentration 1 uM, replicate 2
[7] = 24 h, 10 µM, compound concentration 10 uM, replicate 1
[8] = 24 h, 10 µM, compound concentration 10 uM, replicate 2
[9] = 48 h, 1 µM, compound concentration 1 uM, replicate 1
[10] = 48 h, 1 µM, compound concentration 1 uM, replicate 2
[11] = 48 h, 10 µM, compound concentration 10 uM, replicate 1
[12] = 48 h, 10 µM, compound concentration 10 uM, replicate 2

`COc1ncc(-c2ccc3nccc(-c4ccnnc4)c3c2)cc1NS(=O)(=O)c1ccc(F)cc1F` [OMIPALISIB] was tested, and the “Population Apoptotic (%)” value [1] was 65%, the “Population Fragmented Nuclei (%)” value [1] was 13% and the “Population Healthy Nuclei (%)” value [1] was 67%. The “Population Hoechst High Intensity Objects (%)” value [1] was 4%, the “Population Membrane Permeable-Phenotype (%)” value [1] was 6% and the “Population Mitochondria Different-Phenotype (%)” value [1] was 3%. The “Population Mitotic Cells (%)” value [1] was 34%, the “Population Normal (%)” value [1] was 95% and the “Population Pyknosed Nuclei (%)” value [1] was 18%. For the same compound, the “Population Tubulin-Different-Phenotype (%)” value [1] was 9%, the “Total Cell Count” value [1] was 135 and the “Population Apoptotic (%)” value [2] was 50%. The “Population Fragmented Nuclei (%)” value [2] was 46%, the “Population Healthy Nuclei (%)” value [2] was 42% and the “Population Hoechst High Intensity Objects (%)” value [2] was 7%. The “Population Membrane Permeable-Phenotype (%)” value [2] was 16%, the “Population Mitochondria Different-Phenotype (%)” value [2] was 16% and the “Population Mitotic Cells (%)” value [2] was 50%. The “Population Normal (%)” value [2] was 92%, the “Population Pyknosed Nuclei (%)” value [2] was 11% and the “Population Tubulin-Different-Phenotype (%)” value [2] was 23%. For the same compound, the “Total Cell Count” value [2] was 51, the “Population Apoptotic (%)” value [3] was 58% and the “Population Fragmented Nuclei (%)” value [3] was 28%. The “Population Healthy Nuclei (%)” value [3] was 37%, the “Population Hoechst High Intensity Objects (%)” value [3] was 6% and the “Population Membrane Permeable-Phenotype (%)” value [3] was 14%. For the same compound, the “Population Mitochondria Different-Phenotype (%)” value [3] was 15%, the “Population Mitotic Cells (%)” value [3] was 41% and the “Population Normal (%)” value [3] was 93%. For the same compound, the “Population Pyknosed Nuclei (%)” value [3] was 33%, the “Population Tubulin-Different-Phenotype (%)” value [3] was 15% and the “Total Cell Count” value [3] was 150. The “Population Apoptotic (%)” value [4] was 65%, the “Population Fragmented Nuclei (%)” value [4] was 33% and the “Population Healthy Nuclei (%)” value [4] was 27%. For the same compound, the “Population Hoechst High Intensity Objects (%)” value [4] was 7%, the “Population Membrane Permeable-Phenotype (%)” value [4] was 11% and the “Population Mitochondria Different-Phenotype (%)” value [4] was 16%. For the same compound, the “Population Mitotic Cells (%)” value [4] was 34%, the “Population Normal (%)” value [4] was 92% and the “Population Pyknosed Nuclei (%)” value [4] was 39%. For the same compound, the “Population Tubulin-Different-Phenotype (%)” value [4] was 22%, the “Total Cell Count” value [4] was 77 and the “Population Apoptotic (%)” value [5] was 62%. For the same compound, the “Population Fragmented Nuclei (%)” value [5] was 19%, the “Population Healthy Nuclei (%)” value [5] was 61% and the “Population Hoechst High Intensity Objects (%)” value [5] was 9%. The “Population Membrane Permeable-Phenotype (%)” value [5] was 5%, the “Population Mitochondria Different-Phenotype (%)” value [5] was 4% and the “Population Mitotic Cells (%)” value [5] was 37%. The “Population Normal (%)” value [5] was 90%, the “Population Pyknosed Nuclei (%)” value [5] was 18% and the “Population Tubulin-Different-Phenotype (%)” value [5] was 14%. For the same compound, the “Total Cell Count” value [5] was 135, the “Population Apoptotic (%)” value [6] was 33% and the “Population Fragmented Nuclei (%)” value [6] was 43%. The “Population Healthy Nuclei (%)” value [6] was 40%, the “Population Hoechst High Intensity Objects (%)” value [6] was 11% and the “Population Membrane Permeable-Phenotype (%)” value [6] was 24%. For the same compound, the “Population Mitochondria Different-Phenotype (%)” value [6] was 17%, the “Population Mitotic Cells (%)” value [6] was 66% and the “Population Normal (%)” value [6] was 88%. For the same compound, the “Population Pyknosed Nuclei (%)” value [6] was 16%, the “Population Tubulin-Different-Phenotype (%)” value [6] was 37% and the “Total Cell Count” value [6] was 50. The “Population Apoptotic (%)” value [7] was 70%, the “Population Fragmented Nuclei (%)” value [7] was 36% and the “Population Healthy Nuclei (%)” value [7] was 25%. For the same compound, the “Population Membrane Permeable-Phenotype (%)” value [7] was 17%, the “Population Mitochondria Different-Phenotype (%)” value [7] was 25% and the “Population Mitotic Cells (%)” value [7] was 29%. The “Population Pyknosed Nuclei (%)” value [7] was 38%, the “Population Tubulin-Different-Phenotype (%)” value [7] was 17% and the “Total Cell Count” value [7] was 170. The “Population Apoptotic (%)” value [8] was 80%, the “Population Fragmented Nuclei (%)” value [8] was 27% and the “Population Healthy Nuclei (%)” value [8] was 22%. The “Population Hoechst High Intensity Objects (%)” value [8] was 11%, the “Population Membrane Permeable-Phenotype (%)” value [8] was 35% and the “Population Mitochondria Different-Phenotype (%)” value [8] was 28%. For the same compound, the “Population Mitotic Cells (%)” value [8] was 20%, the “Population Normal (%)” value [8] was 88% and the “Population Pyknosed Nuclei (%)” value [8] was 49%. The “Population Tubulin-Different-Phenotype (%)” value [8] was 42%, the “Total Cell Count” value [8] was 81 and the “Population Apoptotic (%)” value [9] was 59%. For the same compound, the “Population Fragmented Nuclei (%)” value [9] was 23%, the “Population Healthy Nuclei (%)” value [9] was 50% and the “Population Hoechst High Intensity Objects (%)” value [9] was 12%. The “Population Membrane Permeable-Phenotype (%)” value [9] was 7%, the “Population Mitochondria Different-Phenotype (%)” value [9] was 6% and the “Population Mitotic Cells (%)” value [9] was 40%. For the same compound, the “Population Normal (%)” value [9] was 87%, the “Population Pyknosed Nuclei (%)” value [9] was 26% and the “Population Tubulin-Different-Phenotype (%)” value [9] was 16%. For the same compound, the “Total Cell Count” value [9] was 142, the “Population Apoptotic (%)” value [10] was 47% and the “Population Fragmented Nuclei (%)” value [10] was 43%. For the same compound, the “Population Healthy Nuclei (%)” value [10] was 32%, the “Population Hoechst High Intensity Objects (%)” value [10] was 15% and the “Population Membrane Permeable-Phenotype (%)” value [10] was 39%. The “Population Mitochondria Different-Phenotype (%)” value [10] was 43%, the “Population Mitotic Cells (%)” value [10] was 52% and the “Population Normal (%)” value [10] was 84%. For the same compound, the “Population Pyknosed Nuclei (%)” value [10] was 23%, the “Population Tubulin-Different-Phenotype (%)” value [10] was 56% and the “Total Cell Count” value [10] was 59. For the same compound, the “Population Apoptotic (%)” value [11] was 83%, the “Population Fragmented Nuclei (%)” value [11] was 37% and the “Population Healthy Nuclei (%)” value [11] was 9%. The “Population Hoechst High Intensity Objects (%)” value [11] was 15%, the “Population Membrane Permeable-Phenotype (%)” value [11] was 46% and the “Population Mitochondria Different-Phenotype (%)” value [11] was 46%. For the same compound, the “Population Mitotic Cells (%)” value [11] was 16%, the “Population Normal (%)” value [11] was 84% and the “Population Pyknosed Nuclei (%)” value [11] was 52%. The “Population Tubulin-Different-Phenotype (%)” value [11] was 61%, the “Total Cell Count” value [11] was 181 and the “Population Apoptotic (%)” value [12] was 82%. For the same compound, the “Population Fragmented Nuclei (%)” value [12] was 31%, the “Population Healthy Nuclei (%)” value [12] was 19% and the “Population Hoechst High Intensity Objects (%)” value [12] was 18%. The “Population Membrane Permeable-Phenotype (%)” value [12] was 81%, the “Population Mitochondria Different-Phenotype (%)” value [12] was 72% and the “Population Mitotic Cells (%)” value [12] was 17%. The “Population Normal (%)” value [12] was 81%, the “Population Pyknosed Nuclei (%)” value [12] was 49% and the “Population Tubulin-Different-Phenotype (%)” value [12] was 72%. The “Total Cell Count” value [12] was 84.
